# Data reported in the EternaBench riboswitch data.
# Test system: MS2 coat protein
# Test: apparent Kd, MS2 coat protein; higher = weaker binding; RNA-MaP array; FMN 200 µM where present
# Method in brief: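 Apparent Kd: the median of filtered binding-curve fits from single clusters. Designs were transcribed on Illumina sequencing-chip clusters by stalled E. coli RNA polymerase and titrated with SNAP-549-labelled MS2 coat protein from 0.7 or 1.5 nM, doubling to 3 µM, in 100 mM Tris-HCl pH 7.5, 80 mM KCl, 4 mM MgCl2, BSA, DTT, yeast tRNA and Tween-20. Each series ran without and then with constant ligand, and green signal was normalised to red-channel RNA signal and control-cluster median Fmax.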
# [1] = designed as: ON switch for flavin mononucleotide, no ligand
# [2] = ligand present: flavin mononucleotide, designed as: ON switch for flavin mononucleotide
# [3] = designed as: OFF switch for flavin mononucleotide, no ligand
# [4] = ligand present: flavin mononucleotide, designed as: OFF switch for flavin mononucleotide
Sequence,apparent Kd [1],apparent Kd [2],apparent Kd [3],apparent Kd [4]
GACAGGGAUUCAGGAUAUAUUAGCCGAGGCCGAGUAGAAGGGAAAUCCUGACAUGAGGAUCACCCAUGUCGACCCGCCUUCCUU,50.7 nM,51.9 nM,–,–
CAUAUGUGCGGAGGAUAUGGGUGAAUCGGAUCGACAUGAGGAUCACCCAUGUAGCUCUUUGGCAUCUAGAAGGCCGGAUGAACG,25.9 nM,111 nM,–,–
CGCUCAAUUACUUAGGAUAGAAUCAGAAGGCGUAACAUGAGGAUCACCCAUGUAUAGACGUGUAACGAGGAUAUGAAUUGAGCG,–,–,5.36 nM,5.34 nM
CUAUUCCGAGGAUAUACAUGAGGAUCACCCAUGUCGGGCCUCUGCGUUUAGCGCGUAAGUAGAAGGUGGGUUUC,–,–,31 nM,32.9 nM
UUAAAUCAUGUAGGAUAUGCAUGGCGAAGCUACGCAGAAGGACAUGAGGAUCACCCAUGUUAUAGCGUCUGAGUACAGAUGCAA,–,–,79.6 nM,268 nM
GGUCCACAUGAGGAUCACCCAUGUCAGGAUAUACACGGCACUAUAAUAAGUGCCACCCGUAGAAGGGACGCUGG,–,–,17.2 nM,38.5 nM
UGUUGUAUUACAGGAUAUCUAUUAUUUUUACUUAGAGAAGGGUAUUCACAUGAGGAUCACCCAUGUAUAUACGAGGAAGUUGUG,54.2 nM,56 nM,–,–
GCCAGGAUGUAAGGAUAUGCUGAGGAUAACUCAGCAGAAGGUACAUGAGGAUCACCCAUGUAAACCUAUAAUAAAUAACCUGGC,–,–,11 nM,15.4 nM
GCGAAUUAGUGAGGAUAUACAUAAUUUAUAACUGUAGAAGGCACAAACCUCAAGACAUGAGGAUCACCCAUGUGGUAUUACGCU,–,–,112 nM,281 nM
GCCAUCGUAUGAGGAUAUGGCACCGCAACGGUGCCAGAAGGCAUGUCAAUAGACAUGAGGAUCACCCAUGUGUUAUCGAUGGCA,153 nM,13.9 nM,–,–
UUGUUUAGAAAUUAACAUGAGGAUCACCCAUGUAUUGGAUCAGAGGAUAUGCAUGUUUGAUUGUAGCAGAAGGCUGAUUGUUGA,50.6 nM,45.1 nM,–,–
AUCUUGAGAGGAUAUACAUGAGGAUCACCCAUGUUUCUAACACCAUGCGGUCAUUUGCGUAGAAGGCUCGUCCG,–,–,19.9 nM,34.1 nM
UGUGCGUUGAUCUUCGAUCGGAGUACAUGAGGAUCACCCAUGUAGGAUAUUCAAAGACGCAGAUAGAAGAAGGACAUCGGAUUA,–,–,13.2 nM,11.1 nM
GCAUGCAUAGCGAUAUGAUCGAGAGAUCAUGUCGCUAAAUUUAGAAGGACAUGAGGAUCACCCAUGUAGGAUAUGGGAGCAUGA,44.6 nM,11.5 nM,–,–
GUUUACGCAUGAGGAUAUGCUCGCAUUUCAAGAGCAGAAGGUAUGUCUUUAGACAUGAGGAUCACCCAUGUAUUUAUCAUUGUA,187 nM,29.9 nM,–,–
ACCUCACAUGAGGAUCACCCAUGUUAGGAUAUUAAAUAGCGCGCAAAACAGCCCUGUAUGAGAAGGAGCUGGGA,–,–,13.6 nM,14.8 nM
CAUUGCGGAGGAUAUAGGCCGUAAUACAUGAGGAUCACCCAUGUGCCGCUGUAUAAUUCCCUAGAAGGUUGCCAUC,–,–,15.4 nM,15.7 nM
GCGAAGAACGAGAAGGCCACUACAUGAGGAUCACCCAUGUCGUGGUGUAUUGGAGGAUAUCGAUCGGCGUCUCAUGAGGACAUA,–,–,5.35 nM,5.44 nM
GAUCCUUAAGUCAGGAUAUCAAGCAAACUCUAAAUUGAGAAGGGACAUGAGGAUCACCCAUGUCACCGAAAUAA,–,–,14.7 nM,16.2 nM
AUCAGCUCGUCAGGAUAUACGUCACUGCGUCAGCAGUUUGGUAAGAUCACAUGAGGAUCACCCAUGUAGAAGGGACGAGCUGAU,–,–,15.2 nM,249 nM
AAAAAGUCAGGAUAUCGAAAAAAAAAAAAAAAAAAAAAAAACGAGAAGGGACAUGAGGAUCACCCAUGUAAAAA,–,–,63.7 nM,69.6 nM
UGUUGUAUUACAGGAUAUCUAUUAUUUUGAUUUAGAGAAGGGUAUUCACAUGAGGAUCACCCAUGUAUAUACGAGGAAGUUGUG,47.7 nM,47.9 nM,–,–
ACCUUCAAAGGAUAUGCGACUGGACGCCUUGCCAUGUAUAGACAUGAGGAUCACCCAUGUAGAAGGUUGGAGGA,–,–,30.7 nM,47.7 nM
